Experiments:
[1] = biological target: T1, D(2) dopamine receptor (Rattus norvegicus, UniProt P61169); experiment: Binding affinity using [3H]-spiperone radioligand competitive binding assay against dopamine receptor D2
How it was run: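 Rat striatal membranes in Tris pH 7.4 buffer with salts and ascorbate. [3H]spiperone at 300 pM final; nonspecific binding with 10 μM YM-09151-2. Incubated 20 min at 37 °C, then filtered. Ki derived from IC50 by Cheng-Prusoff.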

[2] = tested on: D1 dopamine receptor (Cyprinus carpio); experiment: Intrinsic activity measured relative to dopamine on D1C(R) receptor
[3] = biological target: T1, D(2) dopamine receptor; experiment: Concentration required to inhibit 50% dopamine receptor D2 in a cell free homogenate of intermediate lobe of pituitary gland; format: functional
[4] = biological target: T2, D(1A) dopamine receptor (Rattus norvegicus, UniProt P18901); experiment: Binding affinity using [125 I] SCH 23982 radioligand competitive binding assay on dopamine receptor D1
[5] = tested on: Rattus norvegicus; experiment: Rat rotation experiments were conducted to evaluate rational behavior of the rats by administering at a dose of 260 umol/kg subcutaneously; format: functional
How it was run: (§1)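 Rats with unilateral 6-hydroxydopamine lesions of the nigrostriatal bundle. Compound given subcutaneously or orally at the stated dose. Net contralateral rotations counted over 2 h after dosing and reported as mean ± SEM; negative values indicate ipsilateral turning.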

[6] = Intrinsic activity relative to dopamine at D-2 receptor.; format: functional
[7] = tested on: Rattus norvegicus; experiment: Rat rotation experiments were conducted to evaluate rational behavior of the rats by administering at a dose of 130 umol/kg subcutaneously; format: functional; how it was run: as §1
[8] = tested on: Rattus norvegicus; experiment: Rat rotation experiments were conducted to evaluate rational behavior of the rats by administering at a dose of 65 umol/Kg subcutaneously; format: functional; how it was run: as §1
[9] = biological target: D(1A) dopamine receptor (Rattus norvegicus) (UniProt P18901); experiment: Intrinsic activity was measured in relative to dopamine on D1C(S) receptor
[10] = biological target: T2, D(1A) dopamine receptor; experiment: Inhibition of Dopamine receptor D1 activity by functional cyclase assay using cell free homogenate of rat striatum; format: tissue-based
How it was run: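 Adenylate cyclase stimulation in cell-free homogenate of rat striatum. EC50 is the concentration giving half-maximal stimulation of cAMP production.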

[11] = tested on: Rattus norvegicus; experiment: Rat rotation experiments were conducted to evaluate rational behavior of the rats by administering at a dose of 15 umol/kg subcutaneously; format: functional; how it was run: as §1
[12] = tested on: Rattus norvegicus; experiment: Rat rotation experiments were conducted to evaluate rational behavior of the rats by administering at a dose of 30 umol/kg subcutaneously; format: functional; how it was run: as §1

T2 sequence (P18901 whole entry): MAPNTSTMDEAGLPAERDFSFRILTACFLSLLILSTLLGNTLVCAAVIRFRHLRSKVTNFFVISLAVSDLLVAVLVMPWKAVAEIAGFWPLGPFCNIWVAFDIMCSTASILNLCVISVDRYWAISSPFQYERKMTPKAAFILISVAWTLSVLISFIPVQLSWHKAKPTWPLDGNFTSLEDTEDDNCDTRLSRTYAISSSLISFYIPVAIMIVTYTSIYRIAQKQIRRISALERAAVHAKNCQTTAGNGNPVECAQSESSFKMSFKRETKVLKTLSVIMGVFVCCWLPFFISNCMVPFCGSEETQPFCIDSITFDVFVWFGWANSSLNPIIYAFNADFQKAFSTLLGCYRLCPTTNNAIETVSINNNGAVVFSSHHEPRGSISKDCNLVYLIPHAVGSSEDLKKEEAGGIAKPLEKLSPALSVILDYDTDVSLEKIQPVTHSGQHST
Sequence of D(1A) dopamine receptor (Rattus norvegicus) (P18901 whole entry, looked up): as the sequence (P18901 whole entry) above
T1 sequence (P61169 whole entry): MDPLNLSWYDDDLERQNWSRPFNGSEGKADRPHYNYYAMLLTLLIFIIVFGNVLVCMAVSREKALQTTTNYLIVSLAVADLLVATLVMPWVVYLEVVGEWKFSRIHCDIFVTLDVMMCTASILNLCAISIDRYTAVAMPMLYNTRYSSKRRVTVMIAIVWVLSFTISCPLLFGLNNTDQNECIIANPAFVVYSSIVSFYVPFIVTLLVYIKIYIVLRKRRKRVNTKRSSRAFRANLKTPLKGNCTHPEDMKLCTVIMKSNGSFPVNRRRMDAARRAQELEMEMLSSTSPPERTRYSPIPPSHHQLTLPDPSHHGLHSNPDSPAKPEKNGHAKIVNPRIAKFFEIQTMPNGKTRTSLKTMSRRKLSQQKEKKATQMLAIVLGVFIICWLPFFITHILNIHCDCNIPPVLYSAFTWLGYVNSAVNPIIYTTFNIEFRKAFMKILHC

Ki [1] [nM] | Intrinsic activity [2] [%] | EC50 [3] [nM] | Ki [4] [nM] | Intrinsic activity [6] [%] | Intrinsic activity [9] [%] | EC50 [10] [nM] | Structure (SMILES) | Activity [5] | Activity [7] | Activity [8] | Activity [11] | Activity [12]
1050 | 161 | > 10000 | 13.7 |  |  |  | NC[C@@H]1OC(c2ccc(I)cc2)Cc2c1ccc(O)c2O (stereo partly drawn) |  |  |  |  | 
> 10000 | 92 | 5130 | 1760 | 76 |  |  | CC[C@H]1Cc2c(ccc(O)c2O)[C@H](CN)O1 |  |  |  |  | 
 |  | > 10000 |  |  |  |  | NC[C@@H]1OC(C23C[C@H]4C[C@@H](C2)C[C@@H](C3)C4)Cc2c1ccc(O)c2O (stereo partly drawn) |  |  |  |  | 
1470 | 93 | > 10000 | 443 |  |  |  | NC[C@@H]1OC(Cc2ccccc2)Cc2c1ccc(O)c2O (stereo partly drawn) |  |  |  |  | 
2610 |  | > 10000 | 530 |  |  |  | NC[C@@H]1OC(C(c2ccccc2)c2ccccc2)Cc2c1ccc(O)c2O (stereo partly drawn) |  |  |  |  | 
1070 |  | 286 | 407 | 100 |  |  | C#CCC1Cc2c(ccc(O)c2O)[C@H](CN)O1 (stereo partly drawn) |  |  |  |  | 
670 | 76 | > 10000 | 248 |  | 78 | 18.9 | NC[C@@H]1OC(CCc2ccccc2)Cc2c1ccc(O)c2O (stereo partly drawn) |  |  |  |  | 
> 10000 |  | > 10000 | 2510 |  |  |  | C#CCN(C)C[C@@H]1OC(C2CCCCC2)Cc2c1ccc(O)c2O (stereo partly drawn) |  |  |  |  | 
825 | 151 | 359 | 870 | 80 |  |  | CCCCC1Cc2c(ccc(O)c2O)[C@H](CN)O1 (stereo partly drawn) |  |  |  |  | 

Continued, molecule first:

Structure (SMILES) | Ki [1] [nM] | Intrinsic activity [2] [%] | EC50 [3] [nM] | Ki [4] [nM] | Intrinsic activity [6] [%] | Intrinsic activity [9] [%] | EC50 [10] [nM] | Activity [5] | Activity [7] | Activity [8] | Activity [11] | Activity [12]
COc1cccc(C2Cc3c(ccc(O)c3O)[C@H](CN)O2)c1 (stereo partly drawn) | 764 | 107 | > 10000 | 310 |  |  |  |  |  |  |  | 
Oc1ccc2c(c1O)CC(C1CCCCC1)O[C@H]2CNCc1ccccc1 (stereo partly drawn) | 2450 |  | > 10000 | > 10000 |  |  |  |  |  |  |  | 
NC[C@@H]1OCCc2c1ccc(O)c2O | 4610 |  | 2850 | 1030 | 96 |  |  | 584 | 286 | 93 |  | 
COc1ccc(CC2Cc3c(ccc(O)c3O)[C@H](CN)O2)cc1 (stereo partly drawn) | 2710 |  | > 10000 | 2650 |  |  |  |  |  |  |  | 
NC[C@@H]1OC(c2ccc(Br)cc2)Cc2c1ccc(O)c2O (stereo partly drawn) | 2090 | 106 | 358 | 52 | 94 |  |  |  |  |  |  | 
NC[C@@H]1OC(CC2CCCC2)Cc2c1ccc(O)c2O (stereo partly drawn) | 776 | 124 | 427 | 30.4 | 76 |  |  |  |  |  |  | 
OCCCNC[C@@H]1OC(C2CCCCC2)Cc2c1ccc(O)c2O (stereo partly drawn) | 12300 | 58 | > 10000 | 3140 |  |  |  |  |  |  |  | 
NC[C@@H]1OC2(CCCCC2)Cc2c1ccc(O)c2O | 4680 | 65 | 6680 | 479 | 56 |  |  |  |  |  |  | 
C#CCNC[C@@H]1OC(C2CCCCC2)Cc2c1ccc(O)c2O (stereo partly drawn) | 11500 | 87 | > 10000 | 4730 |  |  |  |  |  |  |  | 
NC[C@@H]1OC(c2cccc(O)c2)Cc2c1ccc(O)c2O (stereo partly drawn) | 590 |  | 192 | 0.49 | 111 |  |  |  |  |  |  | 
Oc1ccc2c(c1O)CC(C1CCCCC1)O[C@H]2CNC1CC1 (stereo partly drawn) | 636 | 71 | > 10000 | 329 |  |  |  |  |  |  |  | 
CNC[C@@H]1OC(C2CCCCC2)Cc2c1ccc(O)c2O (stereo partly drawn) | 724 |  | > 10000 | 14.1 |  |  |  |  |  |  |  | 
NC[C@@H]1OC(C2CCCCCCC2)Cc2c1ccc(O)c2O (stereo partly drawn) | 342 |  | 760 | 88.7 | 70 |  |  |  |  |  |  | 
CC[C@@H]1Cc2c(ccc(O)c2O)[C@H](CN)O1 | 3530 | 89 | 10800 | 167 | 81 |  |  |  |  |  |  | 
NC[C@@H]1OC(COc2ccccc2)Cc2c1ccc(O)c2O (stereo partly drawn) | 1280 | 51 | > 10000 | 374 |  | 64 | 39.8 |  |  |  | 467 | 514
C=CCN(C)C[C@@H]1OC(C2CCCCC2)Cc2c1ccc(O)c2O (stereo partly drawn) | 2600 |  | > 10000 | 3190 |  |  |  |  |  |  |  | 
CCCCCCC1Cc2c(ccc(O)c2O)[C@H](CN)O1 (stereo partly drawn) | 5540 | 90 | 782 | 704 | 80 | 84 | 23.4 |  |  |  |  | 
NC[C@@H]1OC(COCc2ccccc2)Cc2c1ccc(O)c2O (stereo partly drawn) | 386 | 107 | 204 | 2290 | 78 |  |  |  |  |  |  | 
